# From ChEMBL document CHEMBL3612041, “Combating highly resistant emerging pathogen Mycobacterium abscessus and Mycobacterium tuberculosis with novel salicylanilide esters and carbamates” (Eur J Med Chem, 2015)
# Experiments:
# [1] = test system: Mycobacterium tuberculosis; test: Antimycobacterial activity against INH/RIF/rifabutine/streptomycin-resistance Mycobacterium tuberculosis 9449/2006 after 21 days by microbroth dilution method; type: functional; settings: 9449/2006, 504 h
# Procedure, shortened: (§1)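 Micromethod MIC in Sula semisynthetic medium, pH 6.5. Incubation at 37 °C, read at 14 and 21 days. MIC taken as the lowest concentration giving complete inhibition of mycobacterial growth.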
# [2] = Selectivity index, ratio of IC50 for human MONO-MAC-6 cells to MIC for INH/RIF/rifabutine/streptomycin-resistance Mycobacterium tuberculosis 9449/2006 after 21 days; type: toxicity; settings: read-out: Selectivity Index
# [3] = test system: Mycobacterium tuberculosis; test: Antimycobacterial activity against multidrug-resistance Mycobacterium tuberculosis A8 after 28 days by serial dilution method; type: functional; settings: for MIC: Mycobacterium tuberculosis, A8, 672 h
# Procedure, shortened: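 Serial dilution in in-house Sula semisynthetic medium, pH 6.5. Compounds added as DMSO solutions at 10 doses, final 0.05–100 µg/mL. Incubation at 37 °C, 7 days for M. abscessus and 28 days for M. tuberculosis strains. MIC taken as the lowest concentration giving visible growth inhibition, confirmed by CFU on drug-free Löwenstein-Jensen medium after further equal incubation. Repeated at least twice.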
# [4] = test system: Mycobacterium tuberculosis; test: Antimycobacterial activity against INH/RIF/rifabutine/streptomycin-resistance Mycobacterium tuberculosis 9449/2006 after 14 days by microbroth dilution method; type: functional; settings: 9449/2006, 336 h; procedure, shortened: as §1
# [5] = test system: Mycobacterium tuberculosis; test: Antimycobacterial activity against INH/RIF/rifabutine/streptomycin/ethambutol/ofloxacin/gentamicin/amikacin-resistance Mycobacterium tuberculosis Praha 131 after 14 days by microbroth dilution method; type: functional; settings: Praha 131, 336 h; procedure, shortened: as §1
# [6] = test system: Mycobacterium tuberculosis; test: Antimycobacterial activity against INH/RIF/rifabutine/streptomycin/ethambutol/ofloxacin/gentamicin/amikacin-resistance Mycobacterium tuberculosis Praha 131 after 21 days by microbroth dilution method; type: functional; settings: Praha 131, 504 h; procedure, shortened: as §1
# [7] = Selectivity index, ratio of IC50 for human MONO-MAC-6 cells to MIC for multidrug-resistance Mycobacterium tuberculosis A8; type: toxicity; settings: read-out: Selectivity Index
# [8] = Selectivity index, ratio of IC50 for human MONO-MAC-6 cells to MIC for INH/RIF/rifabutine/streptomycin/ethambutol/ofloxacin/gentamicin/amikacin-resistance Mycobacterium tuberculosis Praha 131 after 21 days; type: toxicity; settings: read-out: Selectivity Index
Structure (SMILES),MIC [1] [µM],selectivity ratio at 504 h [2],Activity [3] [CFU],MIC [3] [µM],MIC [4] [µM],MIC [5] [µM],MIC [6] [µM],selectivity ratio [7],selectivity ratio at 504 h [8]
O=C(NCCCCl)Oc1ccc(Br)cc1C(=O)Nc1ccc(Cl)c(Cl)c1,2,4.8,2,1,1,1,1,9.5,9.5
O=C(c1ccccc1)c1ccc(NC(=O)c2cc(Br)ccc2O)cc1,–,–,1,12.7,–,–,–,1.7,–
O=C(NCCCl)Oc1ccc(Cl)cc1C(=O)Nc1ccc(Cl)c(Cl)c1,–,–,0,2.4,–,–,–,1.9,–
O=C(Nc1ccc(C(F)(F)F)cc1)c1cc(Cl)ccc1O,–,–,0,1.6,–,–,–,–,–
O=C(Oc1ccc(Cl)cc1C(=O)Nc1ccc(Cl)c(Cl)c1)c1cnccn1,0.25,–,–,–,–,–,0.125,–,–
O=C(Oc1ccc(Cl)cc1C(=O)Nc1ccc(C(F)(F)F)cc1)c1cnccn1,0.5,–,–,–,–,–,1,–,–
O=C(NCCCCl)Oc1ccc(Cl)cc1C(=O)Nc1ccc(C(F)(F)F)cc1,2,4.4,0,1.2,1,1,2,7.3,4.4
O=C(NCCCCl)Oc1ccc(Cl)cc1C(=O)Nc1ccc(C(=O)c2ccccc2)cc1,–,–,0,21.3,–,–,–,0.8,–
O=C(NCCCl)Oc1ccc(Br)cc1C(=O)Nc1ccc(C(=O)c2ccccc2)cc1,–,–,0,20,–,–,–,1.2,–
O=C(Oc1ccc(Br)cc1C(=O)Nc1ccc(C(F)(F)F)cc1)c1cnccn1,0.5,–,–,–,–,–,0.5,–,–
O=C(Oc1ccc(Br)cc1C(=O)Nc1ccc(C(F)(F)F)cc1)c1cnc(Cl)cn1,2,0.6,22,2,1,2,2,0.6,0.6
O=C(NCCCCl)Oc1ccc(Br)cc1C(=O)Nc1ccc(C(F)(F)F)cc1,2,2.9,0,1,1,1,2,5.7,2.9
O=C(c1ccccc1)c1ccc(NC(=O)c2cc(Cl)ccc2O)cc1,–,–,50,14.2,–,–,–,3.4,–
O=C(Oc1ccc(Cl)cc1C(=O)Nc1ccc(Cl)c(Cl)c1)c1cnc(Cl)cn1,2,5.1,0,4.4,1,1,2,2.3,5.1
O=C(O)c1cnc(Cl)cn1,–,–,–,> 633,–,–,–,–,–
O=C(Oc1ccc(Cl)cc1C(=O)Nc1ccc(C(F)(F)F)cc1)c1cnc(Cl)cn1,2,0.6,1,1.1,1,1,1,1,1.1
O=C(NCCCl)Oc1ccc(Cl)cc1C(=O)Nc1ccc(C(=O)c2ccccc2)cc1,–,–,21,10.9,–,–,–,3.5,–
CCCNC(=O)Oc1ccc(Cl)cc1C(=O)Nc1ccc(Cl)c(Cl)c1,1,7,2,1.3,1,1,1,5.4,7
O=C(Nc1ccc(Cl)c(Cl)c1)c1cc(Br)ccc1O,–,–,0,2.8,–,–,–,1.3,–
O=C(NCCCCl)Oc1ccc(Cl)cc1C(=O)Nc1ccc(Cl)c(Cl)c1,–,–,1,1.2,–,–,–,2.1,–
O=C(NCCCCl)Oc1ccc(Br)cc1C(=O)Nc1ccc(C(=O)c2ccccc2)cc1,–,–,1,1.9,–,–,–,6.6,–
O=C(NCCCl)Oc1ccc(Br)cc1C(=O)Nc1ccc(Cl)c(Cl)c1,2,3.5,0,2.2,1,1,2,3.1,3.5
NNC(=O)c1ccncc1 [ISONIAZID],–,–,12,7.3,–,–,–,–,–
O=C(Nc1ccc(Cl)c(Cl)c1)c1cc(Cl)ccc1O,–,–,8,1.6,–,–,–,2.3,–
O=C(Oc1ccc(Br)cc1C(=O)Nc1ccc(Cl)c(Cl)c1)c1cnc(Cl)cn1,–,–,11,2,–,–,–,2.9,–
O=C(NCCCl)Oc1ccc(Br)cc1C(=O)Nc1ccc(C(F)(F)F)cc1,2,4.7,9,1.1,1,1,2,8.5,4.7
O=C(Nc1ccc(C(F)(F)F)cc1)c1cc(Br)ccc1O,–,–,0,2.8,–,–,–,2.7,–
O=C(NCCCl)Oc1ccc(Cl)cc1C(=O)Nc1ccc(C(F)(F)F)cc1,1,7.6,0,1.2,0.5,1,2,6.3,3.8
CCCNC(=O)Oc1ccc(Cl)cc1C(=O)Nc1ccc(C(=O)c2ccccc2)cc1,–,–,6,11.5,–,–,–,1.6,–
